Experimental data as given in ChEMBL document CHEMBL1154785, “Identification of critical ligand binding determinants in Mycobacterium tuberculosis adenosine-5'-phosphosulfate reductase” (J Med Chem, 2009).

Experiments:
[1] = Binding affinity to Mycobacterium tuberculosis adenosine-5'-phosphosulfate reductase assessed as S-sulfocysteine formation at pH 5.5 by single turnover method in absence of thioredoxin
[2] = Binding affinity to Mycobacterium tuberculosis adenosine-5'-phosphosulfate reductase assessed as S-sulfocysteine formation at pH 7.5 by single turnover method
[3] = Binding affinity to Mycobacterium tuberculosis adenosine-5'-phosphosulfate reductase assessed as S-sulfocysteine formation at pH 9 by single turnover method
[4] = Dissociation constant, pKa at pH 6 to 9.5; assay type: physicochemical
[5] = Displacement of [35S]APS from Mycobacterium tuberculosis adenosine-5'-phosphosulfate reductase by liquid scintillation counting
In short: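 Purified enzyme; reduction of ³⁵S-APS to sulfite at 30 °C in 100 mM bis-tris propane pH 7.5, 5 mM DTT and 10 μM thioredoxin. Quenched with 2% charcoal containing 20 mM Na₂SO₃, then ³⁵S-sulfite in the supernatant counted by scintillation. k_obs taken at varied inhibitor levels with [³⁵S-APS] ≪ K1/2, fit to competitive inhibition (Ki taken as Kd). At least two independent experiments.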

[6] = Binding affinity to Mycobacterium tuberculosis adenosine-5'-phosphosulfate reductase assessed as S-sulfocysteine formation at pH 7.5 by single turnover method in absence of MgCl2
[7] = Binding affinity to Mycobacterium tuberculosis adenosine-5'-phosphosulfate reductase assessed as S-sulfocysteine formation at pH 7.5 by single turnover method in presence of 0.5 mM MgCl2
[8] = Binding affinity to Mycobacterium tuberculosis adenosine-5'-phosphosulfate reductase assessed as S-sulfocysteine formation at pH 7.5 by single turnover method in presence of 2 mM MgCl2
[9] = tested on: Mycobacterium tuberculosis; assay: Ratio of Kd for Mycobacterium tuberculosis adenosine-5'-phosphosulfate reductase in presence of 0.5 mM MgCl2 to Kd Mycobacterium tuberculosis adenosine-5'-phosphosulfate reductase in absence of MgCl2
[10] = tested on: Mycobacterium tuberculosis; assay: Ratio of Kd for Mycobacterium tuberculosis adenosine-5'-phosphosulfate reductase in presence of 2 mM MgCl2 to Kd Mycobacterium tuberculosis adenosine-5'-phosphosulfate reductase in absence of MgCl2
[11] = Dissociation constant, pKa in solution; assay type: physicochemical
[12] = tested on: Mycobacterium tuberculosis; assay: Ratio of Kcat to Km of Mycobacterium tuberculosis adenosine-5'-phosphosulfate reductase; conditions: tested as the 35S-labelled form

Nc1ncnc2c1ncn2[C@@H]1O[C@H](COP(=O)(O)OP(N)(=O)O)[C@@H](O)[C@H]1O
Kd [1]: 410 µM | Kd [2]: 410 µM | Kd [3]: 56.8 µM

Nc1[nH]cnc2ncnc1-2 [ADENINE]
Kd [1]: ≥ 90000 µM

Nc1ncnc2c1ncn2[C@@H]1O[C@H](COP(N)(=O)O)[C@@H](O)[C@H]1O
Kd [1]: 100 µM | Kd [2]: 100 µM | Kd [3]: 82 µM

Nc1ncnc2c1ncn2[C@@H]1O[C@H](COP(=O)(S)OP(=O)(O)O)[C@@H](O)[C@H]1O (stereo partly specified)
Kd [1]: 0.8 µM

Nc1ncnc2c1ncn2[C@@H]1O[C@H](COP(=O)(O)O)[C@@H](O)[C@H]1O [ADENOSINE PHOSPHATE]
Kd [1]: 5.4 µM | pKa [4]: 8.1 | Kd [5]: 5.4 µM | Kd [6]: 5.4 µM | Kd [7]: 21 µM | Kd [8]: 31 µM | Ratio [9]: 5 | Ratio [10]: 5

O=P(O)(O)OC[C@H]1O[C@@H](O)[C@H](O)[C@@H]1O
Kd [1]: 93 µM

Nc1ncnc2c1ncn2[C@@H]1O[C@H](CO)[C@@H](OP(=O)(O)O)[C@H]1O
Kd [1]: 3200 µM

O=P(O)(O)O [PHOSPHORIC ACID]
Kd [1]: 66000 µM

Nc1ncnc2c1ncn2[C@@H]1O[C@H](COP(O)(O)=S)[C@@H](O)[C@H]1O
Kd [1]: 3.3 µM | pKa [4]: 7.7 | pKa [11]: 7.7

Nc1ncnc2c1ncn2[C@@H]1O[C@H](COP(=O)(S)OS(=O)(=O)O)[C@@H](O)[C@H]1O (mixture of isomers)
Kd [1]: 43 µM

Nc1ncnc2c1ncn2[C@@H]1O[C@H](COP(=O)(O)CP(=O)(O)O)[C@@H](O)[C@H]1O [PHOSPHOMETHYLPHOSPHONIC ACID ADENOSYL ESTER]
Kd [1]: 27 µM

Nc1ncnc2c1ncn2[C@@H]1O[C@H](COP(=O)(O)CS(=O)(=O)O)[C@@H](O)[C@H]1O
Kd [1]: 700 µM

Nc1ncnc2c1ncn2[C@@H]1O[C@H](COP(=O)(O)O)[C@@H](OP(=O)(O)O)[C@H]1O
Kd [1]: 770 µM

Nc1ncnc2c1ncn2[C@@H]1O[C@H](COP(=O)(O)C(F)(F)P(=O)(O)O)[C@@H](O)[C@H]1O
Kd [1]: 13 µM

Nc1ncnc2c1ncn2[C@@H]1O[C@H](COP(=O)(O)OS(=O)(=O)O)[C@@H](O)[C@H]1O
Kd [1]: 0.2 µM | Ki [1]: 0.2 µM | kcat/Km [12]: 2 ×10⁶ /M/s

Nc1ncnc2c1ncn2[C@@H]1O[C@H](COP(=O)(O)OP(=O)(O)S)[C@@H](O)[C@H]1O (stereo partly specified)
Kd [1]: 0.15 µM | pKa [4]: 5.8 | pKa [11]: 5.2

Nc1ncnc2c1ncn2[C@@H]1O[C@H](CO)[C@@H](O)[C@H]1O [ADENOSINE]
Kd [1]: 3000 µM

O[C@@H]1[C@H](O)[C@H](O)CO[C@H]1O [RIBOSE (PYRANOSE)]
Kd [1]: 680000 µM

O=S(=O)(O)O [SULFURIC ACID]
Kd [1]: ≥ 310000 µM

Nc1ncnc2c1ncn2[C@@H]1O[C@H](COP(=O)(O)OP(=O)(O)O)[C@@H](O)[C@H]1O [ADENOSINE DIPHOSPHATE]
Kd [1]: 4.3 µM | pKa [4]: 6.4 | Kd [6]: 4.3 µM | Kd [7]: 7.3 µM | Kd [8]: 20 µM | Ratio [9]: 5 | Ratio [10]: 5

Nc1ncnc2c1ncn2[C@@H]1O[C@H](COP(=O)(O)NP(=O)(O)O)[C@@H](O)[C@H]1O
Kd [1]: 260 µM | Kd [2]: 257 µM | Kd [3]: 110 µM
